{"source": "ChEMBL document CHEMBL1142492", "about": "(J Med Chem, 2008)", "key": {"[1]": {"molecular_target": "Platelet-activating factor receptor (Homo sapiens) (UniProt P25105)", "test": "Inhibition of human PAF at 3 uM"}, "[2]": {"molecular_target": "Serine/threonine-protein kinase D2 (Homo sapiens) (UniProt Q9BZL6)", "test": "Inhibition of PRKD2 at 3 uM"}, "[3]": {"molecular_target": "Phosphatidylinositol 4-phosphate 3-kinase C2 domain-containing subunit beta (Homo sapiens) (UniProt O00750)", "test": "Inhibition of PIK3C2B at 3 uM"}, "[4]": {"molecular_target": "Dual specificity protein kinase CLK1 (Homo sapiens) (UniProt P49759)", "test": "Inhibition of CLK1 at 3 uM"}, "[5]": {"molecular_target": "Serine/threonine-protein kinase pim-1 (Homo sapiens) (UniProt P11309)", "sequence (P11309 whole entry, looked up)": "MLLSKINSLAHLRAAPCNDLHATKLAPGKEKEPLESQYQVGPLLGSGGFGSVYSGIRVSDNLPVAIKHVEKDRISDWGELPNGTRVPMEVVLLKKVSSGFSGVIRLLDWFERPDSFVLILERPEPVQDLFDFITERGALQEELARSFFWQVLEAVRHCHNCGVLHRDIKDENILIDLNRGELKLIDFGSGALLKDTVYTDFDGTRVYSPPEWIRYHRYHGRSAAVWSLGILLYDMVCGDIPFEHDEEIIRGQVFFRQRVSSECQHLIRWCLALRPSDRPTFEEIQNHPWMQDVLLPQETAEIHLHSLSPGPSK", "test": "Inhibition of PIM1 at 3 uM"}, "[6]": {"molecular_target": "Mitogen-activated protein kinase kinase kinase 9 (Homo sapiens) (UniProt P80192)", "test": "Inhibition of MLK1 at 3 uM"}, "[7]": {"molecular_target": "Bone morphogenetic protein receptor type-1A (Homo sapiens) (UniProt P36894)", "test": "Inhibition of BMPR1A at 3 uM"}, "[8]": {"molecular_target": "Serine/threonine-protein kinase D3 (Homo sapiens) (UniProt O94806)", "test": "Inhibition of PRKD3 at 3 uM"}, "[9]": {"molecular_target": "Mitogen-activated protein kinase kinase kinase kinase 4 (Homo sapiens) (UniProt O95819)", "test": "Inhibition of MAP4K4 at 3 uM"}, "Oryctolagus cuniculus": {"species_on_record": "Oryctolagus cuniculus", "conditions": "3 uM"}, "[10]": {"molecular_target": "Tyrosine-protein kinase Blk (Homo sapiens) (UniProt P51451)", "test": "Inhibition of BLK at 3 uM"}, "[11]": {"molecular_target": "MAP kinase-activated protein kinase 5 (Homo sapiens) (UniProt Q8IW41)", "test": "Inhibition of MAPKAPK5 at 3 uM"}, "[12]": {"molecular_target": "Serine/threonine-protein kinase STK11 (Homo sapiens) (UniProt Q15831)", "test": "Inhibition of LKB1 at 3 uM"}, "[13]": {"molecular_target": "Hepatocyte growth factor receptor (Homo sapiens) (UniProt P08581)", "test": "Inhibition of MET at 3 uM"}, "[14]": {"molecular_target": "Glutamate NMDA receptor (Rattus norvegicus) (UniProt P35439+Q00959+Q00960+Q00961+Q62645+Q8VHN2+Q9R1M7)", "test": "Displacement of phencyclidine from rat NMDA receptor at 3 uM", "format": "protein-complex assay", "procedure,_shortened": "(§1)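 Counter-screen binding/enzyme panel at single 3 μM, n=2; results as percent inhibition. Species per target as listed (rat NMDA, GABAA sites; human receptors, transporters; rabbit ACE).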"}, "[15]": {"molecular_target": "Phosphatidylinositol 4,5-bisphosphate 3-kinase catalytic subunit alpha isoform (Homo sapiens) (UniProt P42336)", "test": "Inhibition of PIK3CA at 3 uM"}, "[16]": {"molecular_target": "Insulin receptor-related protein (Homo sapiens) (UniProt P14616)", "test": "Inhibition of INSRR at 3 uM"}, "[17]": {"molecular_target": "Dual specificity mitogen-activated protein kinase kinase 1 (Homo sapiens) (UniProt Q02750)", "sequence (Q02750 whole entry)": "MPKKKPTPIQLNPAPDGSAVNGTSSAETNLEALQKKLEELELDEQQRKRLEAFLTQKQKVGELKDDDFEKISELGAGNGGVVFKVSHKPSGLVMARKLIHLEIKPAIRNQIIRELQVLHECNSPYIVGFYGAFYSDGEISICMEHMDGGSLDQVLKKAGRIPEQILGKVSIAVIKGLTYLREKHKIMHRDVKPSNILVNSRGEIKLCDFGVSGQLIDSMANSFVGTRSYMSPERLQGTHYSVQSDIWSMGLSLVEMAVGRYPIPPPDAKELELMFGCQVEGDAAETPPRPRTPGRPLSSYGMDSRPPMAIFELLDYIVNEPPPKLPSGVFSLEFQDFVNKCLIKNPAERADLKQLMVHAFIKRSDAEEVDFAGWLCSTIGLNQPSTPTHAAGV", "test": "Inhibition of MEK1 at 3 uM"}, "[18]": {"molecular_target": "Inhibitor of nuclear factor kappa-B kinase subunit epsilon (Homo sapiens) (UniProt Q14164)", "sequence (Q14164 whole entry)": "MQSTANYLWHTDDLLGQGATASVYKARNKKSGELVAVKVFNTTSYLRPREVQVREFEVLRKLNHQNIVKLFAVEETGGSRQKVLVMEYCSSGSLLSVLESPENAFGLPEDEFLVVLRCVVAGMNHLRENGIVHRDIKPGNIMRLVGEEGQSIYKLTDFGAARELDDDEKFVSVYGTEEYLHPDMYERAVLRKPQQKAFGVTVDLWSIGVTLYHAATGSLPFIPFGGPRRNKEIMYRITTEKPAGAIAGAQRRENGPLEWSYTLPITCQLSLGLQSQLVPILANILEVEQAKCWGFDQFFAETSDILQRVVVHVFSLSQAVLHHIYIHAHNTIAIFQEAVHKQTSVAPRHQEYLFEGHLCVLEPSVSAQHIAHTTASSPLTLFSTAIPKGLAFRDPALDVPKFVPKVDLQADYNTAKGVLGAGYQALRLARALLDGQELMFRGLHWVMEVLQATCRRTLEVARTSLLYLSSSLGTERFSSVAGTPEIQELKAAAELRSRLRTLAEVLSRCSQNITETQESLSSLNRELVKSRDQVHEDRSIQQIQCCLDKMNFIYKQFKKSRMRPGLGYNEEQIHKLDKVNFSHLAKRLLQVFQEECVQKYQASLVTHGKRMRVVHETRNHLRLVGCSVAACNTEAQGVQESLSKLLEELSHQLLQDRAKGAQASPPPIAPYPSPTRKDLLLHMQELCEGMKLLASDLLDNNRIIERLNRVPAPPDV", "test": "Inhibition of IKK-epsilon at 3 uM"}, "[19]": {"molecular_target": "5'-AMP-activated protein kinase catalytic subunit alpha-1 (Homo sapiens) (UniProt Q13131)", "test": "Inhibition of AMPKalpha1 at 3 uM"}, "[20]": {"molecular_target": "Gamma-aminobutyric acid receptor subunit alpha-1 (Rattus norvegicus) (UniProt P62813)", "sequence (P62813 whole entry)": "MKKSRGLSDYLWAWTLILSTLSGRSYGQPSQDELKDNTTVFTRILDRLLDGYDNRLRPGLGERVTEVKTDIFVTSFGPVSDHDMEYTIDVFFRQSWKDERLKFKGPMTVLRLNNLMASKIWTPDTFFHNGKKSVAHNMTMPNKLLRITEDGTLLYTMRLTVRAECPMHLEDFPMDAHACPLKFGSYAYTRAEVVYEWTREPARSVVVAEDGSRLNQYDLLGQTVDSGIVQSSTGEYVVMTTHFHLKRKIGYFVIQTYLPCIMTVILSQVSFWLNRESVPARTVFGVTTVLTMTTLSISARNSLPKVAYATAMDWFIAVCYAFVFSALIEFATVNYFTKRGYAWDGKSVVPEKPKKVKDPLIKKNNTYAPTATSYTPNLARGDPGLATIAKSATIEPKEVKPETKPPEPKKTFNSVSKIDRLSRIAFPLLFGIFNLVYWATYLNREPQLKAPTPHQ", "test": "Displacement of muscimol from rat GABAA1 receptor at 3 uM", "procedure,_shortened": "as §1"}, "[21]": {"molecular_target": "MAP kinase-interacting serine/threonine-protein kinase 1 (Homo sapiens) (UniProt Q9BUB5)", "test": "Inhibition of MKNK1 at 3 uM"}, "[22]": {"system": "Mast/stem cell growth factor receptor Kit (Homo sapiens), P10721 [V559D]", "sequence (P10721 whole entry V559D)": "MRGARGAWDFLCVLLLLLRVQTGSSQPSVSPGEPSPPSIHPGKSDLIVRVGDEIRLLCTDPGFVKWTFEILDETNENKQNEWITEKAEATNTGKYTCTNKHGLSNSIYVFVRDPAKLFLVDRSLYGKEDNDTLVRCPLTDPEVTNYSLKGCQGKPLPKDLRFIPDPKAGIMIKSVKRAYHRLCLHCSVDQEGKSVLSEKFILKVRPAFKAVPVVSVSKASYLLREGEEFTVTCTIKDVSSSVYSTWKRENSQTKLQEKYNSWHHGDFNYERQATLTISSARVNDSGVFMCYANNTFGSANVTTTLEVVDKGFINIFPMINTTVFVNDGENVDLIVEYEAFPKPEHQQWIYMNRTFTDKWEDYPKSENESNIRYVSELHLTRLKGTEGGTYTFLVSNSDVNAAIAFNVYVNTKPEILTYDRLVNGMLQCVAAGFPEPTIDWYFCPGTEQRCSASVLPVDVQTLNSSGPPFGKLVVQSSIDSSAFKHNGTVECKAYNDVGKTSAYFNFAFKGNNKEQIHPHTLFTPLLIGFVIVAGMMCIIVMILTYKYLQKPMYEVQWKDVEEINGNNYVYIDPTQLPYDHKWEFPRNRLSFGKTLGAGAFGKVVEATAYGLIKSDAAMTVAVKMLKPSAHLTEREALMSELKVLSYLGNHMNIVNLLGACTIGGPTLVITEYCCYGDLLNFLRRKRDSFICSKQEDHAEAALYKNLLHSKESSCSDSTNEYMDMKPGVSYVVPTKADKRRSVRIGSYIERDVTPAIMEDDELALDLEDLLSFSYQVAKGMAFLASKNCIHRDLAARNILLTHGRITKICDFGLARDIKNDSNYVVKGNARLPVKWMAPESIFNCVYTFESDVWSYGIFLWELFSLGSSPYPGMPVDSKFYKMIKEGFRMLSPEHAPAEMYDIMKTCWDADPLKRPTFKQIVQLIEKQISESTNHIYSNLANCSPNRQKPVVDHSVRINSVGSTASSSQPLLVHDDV", "test": "Inhibition of KIT V559D mutant at 3 uM"}, "[23]": {"molecular_target": "Type-1 angiotensin II receptor (Homo sapiens) (UniProt P30556)", "test": "Inhibition of human AT1 receptor at 3 uM", "procedure,_shortened": "as §1"}, "[24]": {"molecular_target": "Dual specificity protein kinase CLK2 (Homo sapiens) (UniProt P49760)", "test": "Inhibition of CLK2 at 3 uM"}, "[25]": {"molecular_target": "Serine/threonine-protein kinase ULK3 (Homo sapiens) (UniProt Q6PHR2)", "test": "Inhibition of ULK3 at 3 uM"}, "[26]": {"molecular_target": "Mitogen-activated protein kinase kinase kinase kinase 5 (Homo sapiens) (UniProt Q9Y4K4)", "test": "Inhibition of MAP4K5 at 3 uM"}, "[27]": {"molecular_target": "Type-2 angiotensin II receptor (Homo sapiens) (UniProt P50052)", "sequence (P50052 whole entry)": "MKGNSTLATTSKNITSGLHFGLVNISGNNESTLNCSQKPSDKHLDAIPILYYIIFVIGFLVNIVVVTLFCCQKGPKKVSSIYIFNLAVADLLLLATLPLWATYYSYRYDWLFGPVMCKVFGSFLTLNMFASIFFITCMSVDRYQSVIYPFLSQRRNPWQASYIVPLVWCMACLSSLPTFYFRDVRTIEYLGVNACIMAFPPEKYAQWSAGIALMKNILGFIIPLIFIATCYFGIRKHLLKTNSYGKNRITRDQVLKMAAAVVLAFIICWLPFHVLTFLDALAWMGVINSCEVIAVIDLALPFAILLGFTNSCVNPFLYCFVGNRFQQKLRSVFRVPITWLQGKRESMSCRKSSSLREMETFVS", "test": "Inhibition of human AT2 receptor at 3 uM", "procedure,_shortened": "as §1"}, "[28]": {"molecular_target": "Phosphatidylinositol 4,5-bisphosphate 3-kinase catalytic subunit delta isoform (Homo sapiens) (UniProt O00329)", "test": "Inhibition of PIK3CD at 3 uM"}, "[29]": {"molecular_target": "RAC-beta serine/threonine-protein kinase (Homo sapiens) (UniProt P31751)", "test": "Inhibition of AKT2 at 3 uM"}, "[30]": {"molecular_target": "Tyrosine-protein kinase ZAP-70 (Homo sapiens) (UniProt P43403)", "sequence (P43403 whole entry)": "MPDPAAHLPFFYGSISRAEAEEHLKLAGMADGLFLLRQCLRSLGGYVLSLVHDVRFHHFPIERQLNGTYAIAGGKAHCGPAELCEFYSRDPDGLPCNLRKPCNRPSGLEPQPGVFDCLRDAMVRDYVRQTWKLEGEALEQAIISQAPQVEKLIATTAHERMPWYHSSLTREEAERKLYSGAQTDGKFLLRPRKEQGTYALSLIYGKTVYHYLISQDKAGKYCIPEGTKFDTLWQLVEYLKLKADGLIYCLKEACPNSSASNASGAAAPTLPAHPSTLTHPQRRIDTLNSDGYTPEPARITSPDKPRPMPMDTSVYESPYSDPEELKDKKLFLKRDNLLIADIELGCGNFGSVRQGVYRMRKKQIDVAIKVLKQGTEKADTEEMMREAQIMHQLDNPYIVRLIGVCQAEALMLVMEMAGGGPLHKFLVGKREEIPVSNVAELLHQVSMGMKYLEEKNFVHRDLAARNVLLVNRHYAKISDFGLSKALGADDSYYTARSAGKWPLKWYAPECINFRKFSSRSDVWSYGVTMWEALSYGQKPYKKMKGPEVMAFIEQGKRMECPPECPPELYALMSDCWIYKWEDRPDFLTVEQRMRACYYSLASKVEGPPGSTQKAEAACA", "test": "Inhibition of ZAP70 at 3 uM"}, "[31]": {"molecular_target": "TGF-beta receptor type-1 (Homo sapiens) (UniProt P36897)", "sequence (P36897 whole entry)": "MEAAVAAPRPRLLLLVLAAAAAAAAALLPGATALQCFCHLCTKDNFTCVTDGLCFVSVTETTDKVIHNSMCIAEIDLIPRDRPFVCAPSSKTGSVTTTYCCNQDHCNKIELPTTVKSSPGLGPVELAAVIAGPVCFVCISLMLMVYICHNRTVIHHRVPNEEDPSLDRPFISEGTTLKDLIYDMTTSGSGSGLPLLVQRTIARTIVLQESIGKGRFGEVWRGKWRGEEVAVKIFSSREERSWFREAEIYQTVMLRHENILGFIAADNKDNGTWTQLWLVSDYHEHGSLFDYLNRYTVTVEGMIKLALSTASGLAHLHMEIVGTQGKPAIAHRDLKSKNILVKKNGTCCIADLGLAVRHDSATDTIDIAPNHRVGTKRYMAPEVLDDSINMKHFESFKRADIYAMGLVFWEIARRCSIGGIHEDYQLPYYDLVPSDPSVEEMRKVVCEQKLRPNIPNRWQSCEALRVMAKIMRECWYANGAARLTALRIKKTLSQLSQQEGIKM", "test": "Inhibition of TGFBR1 at 3 uM"}, "[32]": {"test": "Inhibition of myosin light chain bisphosphorylation in rat A7r5 cells after 1 hr"}, "[33]": {"molecular_target": "Endothelin receptor type B (Homo sapiens) (UniProt P24530)", "test": "Inhibition of human endothelin ETB receptor at 3 uM", "procedure,_shortened": "as §1"}, "[34]": {"molecular_target": "Estrogen receptor (Homo sapiens) (UniProt P03372)", "test": "Inhibition of human ERalpha at 3 uM", "procedure,_shortened": "as §1"}, "[35]": {"molecular_target": "Serine/threonine-protein kinase PLK4 (Homo sapiens) (UniProt O00444)", "test": "Inhibition of PLK4 at 3 uM"}, "[36]": {"molecular_target": "Beta-2 adrenergic receptor (Homo sapiens) (UniProt P07550)", "test": "Inhibition of human adrenergic beta2 receptor at 3 uM", "procedure,_shortened": "as §1"}, "Rattus norvegicus": {"species_on_record": "Rattus norvegicus", "conditions": "3 uM"}, "[37]": {"molecular_target": "TRAF2 and NCK-interacting protein kinase (Homo sapiens) (UniProt Q9UKE5)", "test": "Inhibition of TNIK at 3 uM"}, "[38]": {"molecular_target": "Proto-oncogene tyrosine-protein kinase ROS (Homo sapiens) (UniProt P08922)", "test": "Inhibition of ROS1 at 3 uM"}, "[39]": {"molecular_target": "Substance-P receptor (Homo sapiens) (UniProt P25103)", "test": "Inhibition of human NK1 receptor at 3 uM", "procedure,_shortened": "as §1"}, "[40]": {"molecular_target": "Membrane-associated tyrosine- and threonine-specific cdc2-inhibitory kinase (Homo sapiens) (UniProt Q99640)", "test": "Inhibition of PKMYT1 at 3 uM"}, "[41]": {"system": "Epidermal growth factor receptor (Homo sapiens), P00533 [L858R]", "test": "Inhibition of EGFR L858R mutant at 3 uM", "format": "protein assay", "procedure,_shortened": "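Single-concentration kinase panel scoring: each value is the percentage of enzyme activity remaining relative to a DMSO-only control. An activity statistically indistinct from DMSO control was scored \"no hit\".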"}, "[42]": {"molecular_target": "Tyrosine-protein kinase CSK (Homo sapiens) (UniProt P41240)", "test": "Inhibition of CSK at 3 uM"}, "[43]": {"molecular_target": "Myotonin-protein kinase (Homo sapiens) (UniProt Q09013)", "sequence (Q09013 whole entry)": "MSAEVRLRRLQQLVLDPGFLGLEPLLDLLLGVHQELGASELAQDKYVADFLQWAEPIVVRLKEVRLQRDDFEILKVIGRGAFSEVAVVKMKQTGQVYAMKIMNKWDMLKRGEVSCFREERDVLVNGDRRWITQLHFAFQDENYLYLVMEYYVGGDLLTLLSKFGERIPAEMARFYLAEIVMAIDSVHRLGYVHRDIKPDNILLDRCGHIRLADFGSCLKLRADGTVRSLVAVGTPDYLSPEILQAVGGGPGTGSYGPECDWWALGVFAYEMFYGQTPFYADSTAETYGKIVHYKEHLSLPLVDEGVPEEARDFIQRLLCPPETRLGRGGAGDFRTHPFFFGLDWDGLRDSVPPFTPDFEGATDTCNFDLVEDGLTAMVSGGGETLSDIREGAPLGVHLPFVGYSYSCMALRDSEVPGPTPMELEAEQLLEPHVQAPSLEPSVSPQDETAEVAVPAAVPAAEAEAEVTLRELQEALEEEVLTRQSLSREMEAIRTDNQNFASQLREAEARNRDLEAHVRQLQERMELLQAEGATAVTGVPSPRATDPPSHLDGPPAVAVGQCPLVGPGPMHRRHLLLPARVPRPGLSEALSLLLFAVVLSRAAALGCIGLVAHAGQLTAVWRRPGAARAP", "test": "Inhibition of DMPK at 3 uM"}}}
{"molecule": "CN(C)CCOc1cc(-c2cn[nH]c2)ccc1NC(=O)C1COc2ccccc2O1", "note": "(stereo not given) [SR-3677]", "values": [{"measurement": "inhibition", "setting": "[1]", "result": -4, "unit": "%"}, {"measurement": "inhibition", "setting": "[2]", "result": "< 10", "unit": "%"}, {"measurement": "inhibition", "setting": "[3]", "result": "< 10", "unit": "%"}, {"measurement": "inhibition", "setting": "[4]", "result": 94.9, "unit": "%"}, {"measurement": "inhibition", "setting": "[5]", "result": "< 10", "unit": "%"}, {"measurement": "inhibition", "setting": "[6]", "result": "< 10", "unit": "%"}, {"measurement": "inhibition", "setting": "[7]", "result": "< 10", "unit": "%"}, {"measurement": "inhibition", "setting": "[8]", "result": "< 10", "unit": "%"}, {"measurement": "inhibition", "setting": "[9]", "result": "< 10", "unit": "%"}, {"measurement": "inhibition", "setting": "Oryctolagus cuniculus", "result": 4, "unit": "%"}, {"measurement": "inhibition", "setting": "[10]", "result": "< 10", "unit": "%"}, {"measurement": "inhibition", "setting": "[11]", "result": "< 10", "unit": "%"}, {"measurement": "inhibition", "setting": "[12]", "result": "< 10", "unit": "%"}, {"measurement": "inhibition", "setting": "[13]", "result": "< 10", "unit": "%"}, {"measurement": "inhibition", "setting": "[14]", "result": -2, "unit": "%"}, {"measurement": "inhibition", "setting": "[15]", "result": "< 10", "unit": "%"}, {"measurement": "inhibition", "setting": "[16]", "result": "< 10", "unit": "%"}, {"measurement": "inhibition", "setting": "[17]", "result": "< 10", "unit": "%"}, {"measurement": "inhibition", "setting": "[18]", "result": "< 10", "unit": "%"}, {"measurement": "inhibition", "setting": "[19]", "result": "< 10", "unit": "%"}, {"measurement": "inhibition", "setting": "[20]", "result": 5, "unit": "%"}, {"measurement": "inhibition", "setting": "[21]", "result": "< 10", "unit": "%"}, {"measurement": "inhibition", "setting": "[22]", "result": "< 10", "unit": "%"}, {"measurement": "inhibition", "setting": "[23]", "result": -1, "unit": "%"}, {"measurement": "inhibition", "setting": "[24]", "result": 70, "unit": "%"}, {"measurement": "inhibition", "setting": "[25]", "result": "< 10", "unit": "%"}, {"measurement": "inhibition", "setting": "[26]", "result": "< 10", "unit": "%"}, {"measurement": "inhibition", "setting": "[27]", "result": -1, "unit": "%"}, {"measurement": "inhibition", "setting": "[28]", "result": "< 10", "unit": "%"}, {"measurement": "inhibition", "setting": "[29]", "result": "< 10", "unit": "%"}, {"measurement": "inhibition", "setting": "[30]", "result": "< 10", "unit": "%"}, {"measurement": "inhibition", "setting": "[31]", "result": "< 10", "unit": "%"}, {"measurement": "IC50", "setting": "[32]", "result": 3.5, "unit": "nM"}, {"measurement": "inhibition", "setting": "[33]", "result": -1, "unit": "%"}, {"measurement": "inhibition", "setting": "[34]", "result": -2, "unit": "%"}, {"measurement": "inhibition", "setting": "[35]", "result": "< 10", "unit": "%"}, {"measurement": "inhibition", "setting": "[36]", "result": 19, "unit": "%"}, {"measurement": "inhibition", "setting": "Rattus norvegicus", "result": 24, "unit": "%"}, {"measurement": "inhibition", "setting": "[37]", "result": "< 10", "unit": "%"}, {"measurement": "inhibition", "setting": "[38]", "result": "< 10", "unit": "%"}, {"measurement": "inhibition", "setting": "[39]", "result": -6, "unit": "%"}, {"measurement": "inhibition", "setting": "[40]", "result": "< 10", "unit": "%"}, {"measurement": "inhibition", "setting": "[41]", "result": "< 10", "unit": "%"}, {"measurement": "inhibition", "setting": "[42]", "result": "< 10", "unit": "%"}, {"measurement": "inhibition", "setting": "[43]", "result": "< 10", "unit": "%"}]}
